Measurements: ChEMBL document CHEMBL1781928, “Thiazolylmethyl ortho-substituted phenyl glucoside library as novel C-aryl glucoside SGLT2 inhibitors” (Eur J Med Chem, 2011)

Molecular target: T1, Sodium/glucose cotransporter 2 (Homo sapiens, UniProt P31639)
T1 sequence (P31639 whole entry): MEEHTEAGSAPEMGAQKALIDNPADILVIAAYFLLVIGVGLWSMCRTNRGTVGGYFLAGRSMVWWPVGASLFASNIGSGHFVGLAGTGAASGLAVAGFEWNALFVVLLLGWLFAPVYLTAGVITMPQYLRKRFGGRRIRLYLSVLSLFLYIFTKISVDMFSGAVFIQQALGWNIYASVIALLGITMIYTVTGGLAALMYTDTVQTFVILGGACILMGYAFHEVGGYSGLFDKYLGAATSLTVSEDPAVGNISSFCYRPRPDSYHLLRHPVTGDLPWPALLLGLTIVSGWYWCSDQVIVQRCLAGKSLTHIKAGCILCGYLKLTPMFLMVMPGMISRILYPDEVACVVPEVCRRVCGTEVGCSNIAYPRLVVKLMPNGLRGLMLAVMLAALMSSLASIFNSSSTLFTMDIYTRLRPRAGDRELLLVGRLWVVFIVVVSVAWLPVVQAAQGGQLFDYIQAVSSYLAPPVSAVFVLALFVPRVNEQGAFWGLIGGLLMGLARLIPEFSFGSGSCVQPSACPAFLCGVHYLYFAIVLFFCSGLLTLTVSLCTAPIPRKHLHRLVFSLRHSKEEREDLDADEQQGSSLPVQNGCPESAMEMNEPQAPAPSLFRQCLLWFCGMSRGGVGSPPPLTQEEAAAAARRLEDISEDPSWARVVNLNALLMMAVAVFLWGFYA
Assay: Inhibition of human SGLT2 expressed in CHO cells assessed as [14C]-alpha-methyl-D-glucopyranoside uptake after 2 hrs by liquid scintillation counter
Type: cell-based
Procedure, shortened: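 hSGLT2 cDNA from adult kidney, stably transfected into CHO cells. They were pretreated 10 min at 37 °C in choline-chloride buffer (pH 7.4), then taken up 2 h at 37 °C in NaCl buffer with 1 mM unlabeled AMG plus ¹⁴C-AMG (8 uM) and inhibitor or DMSO. Two washes in buffer containing 10 mM AMG. IC₅₀ by nonlinear regression.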

IC50	Structure (SMILES)
20.5 nM	OCc1cc(Cl)c(Cc2ncc(-c3ccoc3)s2)cc1[C@@H]1O[C@H](CO)[C@@H](O)[C@H](O)[C@H]1O
2.23 nM	OCc1cc(Cl)c(Cc2ncc(-c3ccsc3)s2)cc1[C@@H]1O[C@H](CO)[C@@H](O)[C@H](O)[C@H]1O
17.5 nM	C=CCOCc1cc(Cl)c(Cc2ncc(-c3ccco3)s2)cc1[C@@H]1O[C@H](CO)[C@@H](O)[C@H](O)[C@H]1O
2.15 nM	COc1cc(Cl)c(Cc2ncc(-c3ccco3)s2)cc1[C@@H]1O[C@H](CO)[C@@H](O)[C@H](O)[C@H]1O
2.24 nM	OC[C@H]1O[C@@H](c2cc(Cc3ncc(-c4ccco4)s3)c(Cl)cc2Cl)[C@H](O)[C@@H](O)[C@@H]1O
713 nM	CN(C)CCOc1cc(Cl)c(Cc2ncc(-c3ccco3)s2)cc1[C@@H]1O[C@H](CO)[C@@H](O)[C@H](O)[C@H]1O
2.23 nM	C#CCOc1cc(Cl)c(Cc2ncc(-c3ccco3)s2)cc1[C@@H]1O[C@H](CO)[C@@H](O)[C@H](O)[C@H]1O
1.59 nM	COc1cc(Cl)c(Cc2ncc(-c3cccs3)s2)cc1[C@@H]1O[C@H](CO)[C@@H](O)[C@H](O)[C@H]1O
21.6 nM	CCCOc1cc(Cl)c(Cc2ncc(-c3ccco3)s2)cc1[C@@H]1O[C@H](CO)[C@@H](O)[C@H](O)[C@H]1O
1.18 nM	CCOc1cc(Cl)c(Cc2ncc(-c3ccsc3)s2)cc1[C@@H]1O[C@H](CO)[C@@H](O)[C@H](O)[C@H]1O
10 nM	C=CCOCc1cc(Cl)c(Cc2ncc(-c3ccsc3)s2)cc1[C@@H]1O[C@H](CO)[C@@H](O)[C@H](O)[C@H]1O
32.8 nM	C=CCCOc1cc(Cl)c(Cc2ncc(-c3ccco3)s2)cc1[C@@H]1O[C@H](CO)[C@@H](O)[C@H](O)[C@H]1O
16.2 nM	C=CCOCc1cc(Cl)c(Cc2ncc(-c3cccs3)s2)cc1[C@@H]1O[C@H](CO)[C@@H](O)[C@H](O)[C@H]1O
38.7 nM	C=CCOCc1cc(Cl)c(Cc2ncc(-c3ccoc3)s2)cc1[C@@H]1O[C@H](CO)[C@@H](O)[C@H](O)[C@H]1O
27.4 nM	OC[C@H]1O[C@@H](c2cc(Cc3ncc(-c4ccc(F)cc4)s3)c(Cl)cc2F)[C@H](O)[C@@H](O)[C@@H]1O
5.88 nM	OCc1cc(Cl)c(Cc2ncc(-c3cccs3)s2)cc1[C@@H]1O[C@H](CO)[C@@H](O)[C@H](O)[C@H]1O
5.81 nM	OCc1cc(Cl)c(Cc2ncc(-c3ccco3)s2)cc1[C@@H]1O[C@H](CO)[C@@H](O)[C@H](O)[C@H]1O
